Source: ChEMBL document CHEMBL1131161 (J Med Chem, 1998)

Legend:
Androgen receptor [1] = biological target: T1, Androgen receptor (Homo sapiens, UniProt P10275); experiment: Inhibitory activity (IC50) against human androgen receptor expressed in CV-1 cells; type: cell-based
T1 sequence (P10275 whole entry): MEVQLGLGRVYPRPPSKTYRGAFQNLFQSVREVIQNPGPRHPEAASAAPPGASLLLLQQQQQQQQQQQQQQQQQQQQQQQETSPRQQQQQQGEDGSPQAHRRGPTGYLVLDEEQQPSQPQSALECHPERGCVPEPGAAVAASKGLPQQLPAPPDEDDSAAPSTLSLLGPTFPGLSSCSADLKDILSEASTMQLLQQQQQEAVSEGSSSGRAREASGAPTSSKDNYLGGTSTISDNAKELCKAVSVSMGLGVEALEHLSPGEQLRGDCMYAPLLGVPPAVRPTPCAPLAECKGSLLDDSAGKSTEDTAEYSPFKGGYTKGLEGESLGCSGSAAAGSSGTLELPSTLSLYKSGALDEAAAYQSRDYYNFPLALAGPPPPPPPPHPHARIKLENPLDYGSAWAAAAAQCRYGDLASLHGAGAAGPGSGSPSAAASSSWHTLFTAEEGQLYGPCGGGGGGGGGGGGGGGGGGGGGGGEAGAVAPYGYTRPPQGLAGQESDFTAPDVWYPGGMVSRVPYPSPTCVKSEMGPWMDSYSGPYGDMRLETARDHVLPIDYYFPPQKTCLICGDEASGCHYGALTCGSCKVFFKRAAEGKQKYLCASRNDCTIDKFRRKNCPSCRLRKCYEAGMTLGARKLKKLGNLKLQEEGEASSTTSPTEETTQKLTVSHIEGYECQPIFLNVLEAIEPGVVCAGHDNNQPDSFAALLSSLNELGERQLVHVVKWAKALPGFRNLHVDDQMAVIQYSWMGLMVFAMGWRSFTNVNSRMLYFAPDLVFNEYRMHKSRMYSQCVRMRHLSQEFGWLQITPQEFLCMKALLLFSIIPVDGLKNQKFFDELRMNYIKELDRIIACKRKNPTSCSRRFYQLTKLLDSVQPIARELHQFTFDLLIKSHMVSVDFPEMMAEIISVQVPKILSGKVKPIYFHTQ
Method in brief: (§1)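 Cotransfection assays in CV-1 cells with a luciferase reporter, read as normalized LUC expression. In antagonist mode, the reference agonists were DHT for hAR, dexamethasone for hGR and aldosterone for hMR. Antagonist efficacy was expressed as the percent of maximal inhibition of the agonist. Values are means of at least three separate experiments in triplicate, or of two experiments.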

[2] = biological target: T2, Mineralocorticoid receptor (Homo sapiens, UniProt P08235); experiment: Inhibitory activity (IC50) against human mineralocorticoid receptor expressed in CV-1 cells; type: cell-based; method in brief: as §1
T2 sequence (P08235 whole entry): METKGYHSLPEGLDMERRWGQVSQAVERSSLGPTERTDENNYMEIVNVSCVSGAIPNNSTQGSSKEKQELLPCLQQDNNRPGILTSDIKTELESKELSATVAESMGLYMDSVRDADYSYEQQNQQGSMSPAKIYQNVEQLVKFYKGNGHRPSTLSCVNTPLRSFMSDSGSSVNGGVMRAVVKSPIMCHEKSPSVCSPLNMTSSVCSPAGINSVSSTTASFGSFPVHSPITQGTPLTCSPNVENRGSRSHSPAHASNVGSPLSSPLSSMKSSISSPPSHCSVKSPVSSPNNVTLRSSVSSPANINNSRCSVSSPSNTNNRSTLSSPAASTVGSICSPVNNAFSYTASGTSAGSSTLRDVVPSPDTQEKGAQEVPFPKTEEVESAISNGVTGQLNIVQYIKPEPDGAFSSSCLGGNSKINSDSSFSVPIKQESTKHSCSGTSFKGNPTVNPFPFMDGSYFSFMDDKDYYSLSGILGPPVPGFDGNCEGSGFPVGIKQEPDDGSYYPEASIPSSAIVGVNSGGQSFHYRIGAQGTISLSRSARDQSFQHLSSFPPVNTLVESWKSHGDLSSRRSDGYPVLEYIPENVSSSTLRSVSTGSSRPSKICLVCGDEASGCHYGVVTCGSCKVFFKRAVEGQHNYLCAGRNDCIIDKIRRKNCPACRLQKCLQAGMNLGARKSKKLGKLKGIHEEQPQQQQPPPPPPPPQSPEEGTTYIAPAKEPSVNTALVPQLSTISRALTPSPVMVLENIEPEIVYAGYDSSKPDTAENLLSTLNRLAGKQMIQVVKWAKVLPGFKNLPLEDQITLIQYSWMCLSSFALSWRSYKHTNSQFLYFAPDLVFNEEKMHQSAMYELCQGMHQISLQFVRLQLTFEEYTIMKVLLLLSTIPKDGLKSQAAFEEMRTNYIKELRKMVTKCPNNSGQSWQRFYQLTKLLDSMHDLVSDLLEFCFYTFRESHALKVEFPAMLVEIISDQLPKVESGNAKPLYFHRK

Androgen receptor [3] = biological target: T1, Androgen receptor

IC50 (Androgen receptor [1]) [nM] | IC50 [2] [nM] | SMILES | IC50 (Androgen receptor [3]) [nM]
1600 | > 10000 | CC1=CC(C)(C)Nc2ccc3c(c21)/C(=C/c1cc(F)ccc1F)Oc1ccccc1-3 | 
916 | > 10000 | CC1=CC(C)(C)Nc2ccc3c(c21)/C(=C/c1ccc(F)c(F)c1)Oc1ccccc1-3 | 

SMILES | IC50 (Androgen receptor [1]) [nM] | IC50 [2] [nM] | IC50 (Androgen receptor [3]) [nM]
CC1=CC(C)(C)Nc2ccc3c(c21)/C(=C/c1ccccc1C)Oc1ccccc1-3 |  | > 10000 | 1060
